Measured values from ChEMBL document CHEMBL1155001, “Design, synthesis of novel peptidomimetic derivatives of 4-HPR for rhabdoid tumors” (Bioorg Med Chem Lett, 2008).

How the values were obtained:
Assay type in all cases: functional, cell-based
[1] = Cytotoxicity against human STM cells assessed as cell survival after 3 days by MTS assay; conditions: 72 h
[2] = test system: G-401; experiment: Cytotoxicity against human G401 cells assessed as cell survival after 3 days by MTS assay; conditions: G-401, 72 h
[3] = Cytotoxicity against INI1 gene deficient human MON cells assessed as cell survival after 3 days by MTS assay; conditions: 72 h
How it was run: (§1)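 INI1-deficient MON rhabdoid tumor cells were grown in RPMI 1640 with 10% FBS, 2 mM L-glutamine, penicillin and streptomycin at 37 °C in 5% CO2. Survival was read by MTS after 3 days. Relative IC50 was taken from a sigmoidal variable-slope fit of % inhibition vs log concentration.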

[4] = Cytotoxicity against human MON cells assessed as cell survival after 3 days by MTS assay; conditions: 72 h; how it was run: as §1

| Structure (SMILES) | IC50 [1] [µM] | IC50 [2] [µM] | IC50 [3] [µM] | IC50 [4] [µM] |
| --- | --- | --- | --- | --- |
| CC1=C(/C=C/C(C)=C/C=C/C(C)=C/C(=O)Nc2ccc(O)cc2)C(C)(C)CCC1 [FENRETINIDE] | 5 | 5 | 14.7 | 12 |
| CCC1=C(C)/C(=C/c2ccc(C(=O)Nc3ccc(O)c(I)c3)cc2)CCC1(C)C | – | – | 3.15 | – |
| CCC1=C(C)/C(=C/c2ccc(C(=O)Nc3ccc(O)c(F)c3)cc2)CCC1(C)C | – | – | 12.9 | – |
| CCC1=C(C)/C(=C/c2ccc(C(=O)Nc3ccc(O)c(Cl)c3)cc2)CCC1(C)C | – | – | 10.4 | – |
| CCC1=C(C)/C(=C/c2ccc(C(=O)O)cc2)CCC1(C)C | – | – | > 50 | – |
| CCC1=C(C)/C(=C/c2ccc(C(=O)Nc3ccc(O)cc3O)cc2)CCC1(C)C | – | – | 47.2 | – |
| CCC1=C(C)/C(=C/c2ccc(C(=O)Nc3ccc(CO)cc3)cc2)CCC1(C)C | – | – | 29.1 | – |
